Hits are enriched below; roughly 1.7% of the tested compounds scored in any of these assays.
IDE cell inh – inhibitors of human insulin-degrading enzyme in cells; HEK cells, FAbetaB cleavage, fluorescence polarization; actives 0.41% (n = 320,000); inhibition, % at 5.59 µM; AID 434962;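 active means percent inhibition above the average of all tested compounds plus 3 SD, set per screening campaign, cut at about 16% in these data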;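 further: IDE supplied by intact live HEK cells; FP after avidin binding of uncleaved biotin substrate so inhibition keeps polarization high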
TPT1 inhibitor – blocks Candida albicans tRNA 2'-phosphotransferase. recombinant caTPT1, FP RNA substrate dephosphorylation. inhibition, % at 5 µM. actives 0.81% (n = 300,000). AID 1962;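 active means inhibition above the mean of all tested compounds plus 3 SD, set per screening campaign, cut at about 24% in these data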
CSN deneddyl inh – inhibitors of human CSN-mediated cullin deneddylation; inhibition, % at 12.5 µM; actives 0.38% (n = 360,000); Purified CSN, SCF-Nedd8-OG deneddylation, fluorescence polarization; Q92905; AID 651999;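 active means pattern-corrected inhibition above about 35%, with an unprinted fluorescence ratio check between 0.5 and 1.5, limit read from the data, passing the limit was not always enough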
Target sequence (Q92905 whole entry, looked up, one chain of several): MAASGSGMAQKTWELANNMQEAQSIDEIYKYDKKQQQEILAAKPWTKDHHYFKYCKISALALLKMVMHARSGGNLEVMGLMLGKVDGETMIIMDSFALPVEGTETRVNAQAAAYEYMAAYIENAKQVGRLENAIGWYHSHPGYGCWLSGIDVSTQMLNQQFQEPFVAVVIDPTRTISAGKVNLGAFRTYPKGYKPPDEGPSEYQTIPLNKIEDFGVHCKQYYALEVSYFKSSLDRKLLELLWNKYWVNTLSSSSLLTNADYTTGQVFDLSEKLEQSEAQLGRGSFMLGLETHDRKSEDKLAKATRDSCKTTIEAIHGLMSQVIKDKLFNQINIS
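Assay system: purified human Csn5 enzyme expressed in HEK293T cells; Input: 0.24 nM Csn5 enzyme, final concentration; Reagent: 10 nM SCFSkp2-Nedd8OG; Compound dosing: 12.5 µM single point; Times: reaction 90 min, room temperature; Technique: fluorescence polarization readout.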
HNF4A DNA FP – change in binding of human HNF4 alpha to DNA; P41235; actives 0.3% (n = 360,000); activity change, % at 10 µM; HNF4a-FITC DNA binding, fluorescence polarization, 1 h; in the data active means activity change above about 30%, passing the limit was not always enough
Rpn11 block – Rpn11 (human) deubiquitinase inhibition; O00487; human 26S proteasome, Ub4-pepOG fluorescence polarization; 20S core pre-blocked with epoxomicin; inhibition, % at 20 µM; actives 0.59% (n = 360,000);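 active means inhibition at 20 µM, scaled to each plate's controls, above about 33%, limit read from the data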
Target sequence (O00487 whole entry, looked up): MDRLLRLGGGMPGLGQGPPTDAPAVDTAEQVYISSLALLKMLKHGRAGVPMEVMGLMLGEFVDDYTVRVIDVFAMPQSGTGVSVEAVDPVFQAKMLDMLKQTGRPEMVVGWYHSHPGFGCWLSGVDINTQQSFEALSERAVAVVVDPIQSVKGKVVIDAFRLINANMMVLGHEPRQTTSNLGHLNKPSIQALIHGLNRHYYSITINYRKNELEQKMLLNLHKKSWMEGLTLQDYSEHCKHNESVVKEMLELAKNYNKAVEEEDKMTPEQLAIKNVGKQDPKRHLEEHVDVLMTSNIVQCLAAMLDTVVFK
IDE act – activators of human insulin-degrading enzyme in cells | P14735 | actives 0.073% (n = 340,000) | HEK cells, FAbeta-B cleavage, fluorescence polarization; 0% vehicle, 100% cell-free pure enzyme wells | AID 493087 | activation, % at 5.96 µM;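 active means activation above the mean of all tested compounds plus 3 SD, set per screening campaign, cut at about 17% in these data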
Numbers stand for hits; i = inactive; nt = no result given; ! = not active in a repeat.

SMILES	IDE cell inh	TPT1 inhibitor	CSN deneddyl inh	HNF4A DNA FP	Rpn11 block	IDE act
C=CCn1c(=O)c(C(=O)Nc2ccccc2S(N)(=O)=O)c(O)c2ccccc21	i	i	93	i	i	i
COc1cccc(OC)c1-c1nn2c(-c3cc(-c4ccccc4)n[nH]3)nnc2s1	i	i	i	225	i	i
CC(=O)N1CCc2c(sc(NC(=O)C3CC3)c2-c2nc3ccccc3s2)C1	i	i	44	35	nt	i
Cc1nc(NC(=O)/C=C/c2ccccc2)sc1C(=O)Nc1ccc(Cl)cc1	i	i	i	i	i	i
CC(C)(c1ccc(O)cc1)c1ccc(O)c(C(=O)O)c1	nt	nt	i	i	i	nt
Cc1cc(C)c[n+](-c2nc3ccccc3nc2C(=C=[N-])C#N)c1	i	i	i	44!	i	i
O=Cc1ccc(N2N=C(c3ccccc3)CC2c2ccccc2)cc1 (stereo not given)	i	i	i	i	i	i
COc1ccc(/C=N/Nc2ncc(Br)cn2)c(OC)c1	i	i	62	i	nt	i
COc1ccc(-c2ccc(-c3noc(-c4ccccc4OC)n3)c(OC)n2)cc1	i	i	i	44	i	i
Cc1ccc(NC(=O)CSc2ncccn2)cc1S(=O)(=O)N1CCOCC1	i	nt	i	i	i	i
Clc1nnc2ccc(-c3ccccc3)nn12	i	i	54	i	i	i
C#CCOCCOCCOCCNc1nc(N2CCN(C(=O)CCCCCCCCCCNC(=O)Cn3cc(CCCCCN)nn3)CC2)nc(N2CCN(C(=O)CCCCCCCCCCNC(=O)[C@@H](CCC(=O)O)n3cc(CCCCCN)nn3)CC2)n1	i	i	i	i	i	i
CCOn1c(=O)c[n+]([O-])c2ccccc21	i	i	i	i	i	i
CCOC(=O)C1=C(O)/C(=C\c2cccs2)N=C1C	i	i	i	i	i	i
C=CCN(CC=C)Cc1cc(=O)oc2cc(C)cc(C)c12	nt	nt	i	i	i	nt
CC(=O)Nc1cccc(-c2nc3ccccc3n2C(C)C(=O)NC(C)(C)C)c1 (stereo not given)	nt	nt	i	i	nt	nt
CC(=O)N1CCN(c2ccnc3cc(Cl)ccc23)CC1	i	i	i	i	i	i
O=C(Oc1c(Cl)cc(Cl)c2cccnc12)c1cccc([N+](=O)[O-])c1	i	i	i	i	49	i
CSCCC(NC(=O)c1ccc(C(C)(C)C)cc1)C(=O)OCC(=O)N1CCCC1=O (stereo not given)	i	nt	66.7	i	i	i
CN(C)c1ccc(/C=N/NC(=O)C2COc3ccccc3O2)o1 (stereo not given)	i	i	i	i	i	i
CC(C)(C)C(C(=O)NCc1ccccc1)N1CCN(C(=O)C2CCCO2)CC1 (stereo not given)	nt	nt	i	i	nt	nt
Cc1cc(C(=O)NC2CCCc3ccccc32)c(C)o1 (stereo not given)	i	i	i	i	i	i
O=C(Nc1cccc(-c2cnc3ccccc3n2)c1)c1ccccc1	i	i	i	i	i	i
CSC1=N/C(=C\c2ccc(Br)o2)C(=O)S1	i	i	42.9	i	i	i
O=C(CC(=O)c1ccccc1)Nc1ccc(Cl)cc1	i	i	i	42	i	i
SMILES	IDE cell inh	TPT1 inhibitor	CSN deneddyl inh	HNF4A DNA FP	Rpn11 block	IDE act
Cc1c(OC(C)C(=O)NCCN2CCOCC2)ccc2c3c(c(=O)oc12)CCCC3 (stereo not given)	i	i	41.3	i	i	i
COc1cc(C(=O)NCCSc2ccc(Br)cc2)cc(OC)c1OC	i	i	70	i	i	i
COc1cc(C(=O)NCCCc2nc3ccccc3n2Cc2cc(C)ccc2C)cc(OC)c1OC	i	i	i	37.0	i	i
CSc1ccccc1OCc1cc(C(=O)NCCn2nc(C)cc2C)no1	i	i	i	i	i	34
CC[C@@H](C)[C@H](CNC)NC[C@@H](Cc1cccc2ccccc12)NCCc1cccc(C(F)(F)F)c1	i	i	i	i	i	29
O=C(Nc1ccc(Cl)cc1)C1Cc2c(-c3ccccc3Oc3ccccc3)ccnc2O1 (stereo not given)	nt	nt	i	i	i	nt
COc1cccc(C2CC(c3ccccc3)=NN2S(=O)(=O)c2ccc(C)cc2)c1OC (stereo not given)	i	i	76	i	nt	i
O=C(COC(=O)c1ccc([N+](=O)[O-])s1)Nc1ncc(C(F)(F)F)cc1Cl	i	i	37.6	i	i	i
CC(C)c1ccc(/C=C/C(=O)NC(=S)Nc2ccc(CN3CCOCC3)cc2)cc1	18	i	i	i	i	i
Cc1ccc(N2CN(Cc3cccnc3)CNC2=S)c(C)c1	i	i	i	i	i	i
OCCCNc1ncnc2c1ncn2[C@H]1CN(Cc2ccc(-c3ccccc3)cc2)C[C@@H](CO)O1	nt	nt	i	i	i	nt
C#CCOCCOCCOCCNc1nc(N2CCN(C(=O)CCCCCCCCCCNC(=O)[C@H]([C@@H](C)CC)n3cc(CCCCN=C(N)N)nn3)CC2)nc(N2CCN(C(=O)CCCCCCCCCCNC(=O)[C@H](CO)n3cc(CCCCCN)nn3)CC2)n1	i	i	106	i	75	40
COC(=O)C1=C(C)N(Cc2ccccc2)C(=NCc2ccccc2)N[C@H]1c1cccc(C(F)(F)F)c1	i	nt	i	i	i	21.9
CC(C)[C@H]1CN=C2N(C[C@H](C)NC(=O)CCC3CCCCC3)[C@H](Cc3ccc(O)cc3)CN21	i	i	74	i	i	i
CC(C)NC(=O)C1(C)CCN1C(=O)c1ccccc1F (stereo not given)	nt	nt	i	i	i	nt
Cc1ccn2cc(-c3ccc4c(c3)NC(=O)CO4)nc2c1	i	i	54	i	i	i
Cc1ccc(N(C(=O)Nc2ccccc2)C2=NCC(C)S2)cc1 (stereo not given)	i	i	i	33	i	i
CC(C)=CCCC1(C)C=Cc2c(c(C)cc3c2[nH]c2cc(O)ccc23)O1 (stereo not given)	i	i	i	i	i	24
COc1ccc(/C=N\Nc2ccccn2)c(OC)c1	nt	nt	i	i	i	i
O=C(O)c1cc(O)c2c(c1)[C@H]([C@H]1c3cc(C(=O)O)cc(O)c3C(=O)c3c(O[C@@H]4O[C@H](CO)[C@@H](O)[C@H](O)[C@H]4O)cccc31)c1cccc(OC3O[C@H](CO)[C@@H](O)[C@H](O)[C@H]3O)c1C2=O (stereo not given in full)	i	75	i	i	i	i
O=C(Nc1cccc(-c2nc3ncccc3o2)c1)c1sc2ccccc2c1Cl	i	i	i	43	i	i
Cc1cc(C)c(Cn2c(=O)[nH][nH]c2=O)cc1Cn1c(=O)[nH][nH]c1=O	nt	nt	i	i	i	nt
CC1(CO)CCCC1NCCNC1CCCC1(C)CO (stereo not given)	nt	nt	i	i	i	nt
COC(=O)C1=CN(c2ccc(F)cc2)C(N)=C(C#N)C1c1cccc(OC)c1OC (stereo not given)	nt	nt	i	i	nt	nt
O=C(Nc1ccc(-c2nc3ccccc3o2)cc1)c1ccc2c(c1)OCO2	i	i	i	i	i	17.8
CNC(=S)N/N=C/c1c(C)cccc1Cl	i	i	i	i	i	i
C[C@@H](CN1C2=NC[C@H](C)N2C[C@H]1Cc1ccc(O)cc1)NC(=O)CCC1CCCCC1	i	i	i	i	i	i
CCC(=O)Nc1c(C#N)c2nc3ccccc3nc2n1-c1ccccc1C	i	i	i	i	i	i

Screening results: PubChem BioAssay, several laboratories
